Source: PubChem BioAssay (several laboratories)
Rows were chosen to be rich in hits. Some 0.72% of all compounds tested hit in one or more screens of this group.
PolyA inhibitor: yeast polyadenylation inhibition. S. cerevisiae SKY197-pL101 polyadenylation reporter, beta-gal luminescence; efflux-impaired pdr1/pdr3 knockout yeast; score 100 = 6 SD above DMSO. activity score, % at 12 µM. hit rate 0.02% among 300,000. AID 1875;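 active = lowest replicate activity score at least 50, where 100 means six control SD above control mean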;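 note: yeast exposed to compound for 9 h at 30 °C; higher score means more reporter readthrough which indicates perturbed polyadenylation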
CR mimetic SO: yeast age-related superoxide inhibition as caloric restriction mimetic; S. cerevisiae aged cells, superoxide DHE fluorescence; active compounds read low; superoxide response (% of plate mean), % at 10 µM; hit rate 0.18% among 330,000; AID 2690;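 active = superoxide response under a set limit, about three screen SD below normal, cut at about 65% in these data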;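 note: yeast aged for seven days with compound at 30 °C before DHE staining; 100% = average MFI of all compound-treated wells on the plate with controls excluded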
GSK3beta inhib: human GSK3beta kinase inhibition | activity score (negative = inhibition), % at 10 µM | GST-GSK3beta kinase, ADP-Glo luminescence, 60 min; active compounds read low | P49841 | hit rate 0.038% among 300,000 | AID 2097;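 active = more than half of replicate wells score below -50%, meaning over 50% inhibition versus plate controls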;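 note: 0% = median DMSO wells and -100% = median GW8510 positive control wells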
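Assay system: GST-tagged human GSK3beta kinase, cell-free; Input: 1.6 ng GSK3beta; Medium: Tris/MgCl2 kinase buffer; Timing: 60 min enzyme reaction, room temperature; Signal: ADP-Glo luminescence quantifying ADP generated by kinase; Evaluation: score relative to plate controls; Benchmarks: DMSO neutral wells and GW8510 at 20 µM as positive.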
STK33 inh: blocks human STK33 kinase activity | Q9BYT3 | purified STK33, MBP phosphorylation, ADP-Glo luminescence | inhibition, % at 10 µM | hit rate 0.073% among 320,000 | AID 2661;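 active = inhibition at or above 25%, using the most active replicate where run in duplicate; inactive = inhibition below 25%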
Target sequence (Q9BYT3 whole entry, looked up): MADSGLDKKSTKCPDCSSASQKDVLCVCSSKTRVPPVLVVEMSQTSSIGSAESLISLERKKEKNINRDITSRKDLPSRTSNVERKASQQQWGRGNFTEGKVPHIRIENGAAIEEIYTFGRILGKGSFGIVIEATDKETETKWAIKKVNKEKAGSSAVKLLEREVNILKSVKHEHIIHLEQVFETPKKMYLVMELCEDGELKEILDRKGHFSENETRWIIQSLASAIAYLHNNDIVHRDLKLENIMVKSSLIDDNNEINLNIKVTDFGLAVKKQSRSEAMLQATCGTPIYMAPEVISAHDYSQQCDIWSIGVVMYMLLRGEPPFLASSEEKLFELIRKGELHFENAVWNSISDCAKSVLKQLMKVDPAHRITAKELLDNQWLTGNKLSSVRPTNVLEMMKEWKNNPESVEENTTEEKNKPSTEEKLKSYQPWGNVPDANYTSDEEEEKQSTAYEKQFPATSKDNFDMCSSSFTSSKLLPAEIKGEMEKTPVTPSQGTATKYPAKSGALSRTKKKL
GSK3 alpha inh: human GSK-3 alpha kinase inhibition. inhibition, % at 10 µM. P49840. ADP-Glo luminescence, 60 min. hit rate 0.1% among 320,000;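 active = more than half of replicates show inhibition above 20%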;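 note: GST-tagged GSK-3 alpha with peptide substrate and 25 µM ATP; 0% = DMSO neutral wells and 100% = GW8510 positive control wells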
AI-2 QS modul: Vibrio harveyi AI-2 quorum sensing modulation; Vibrio harveyi JMH597 AI-2 luminescence/OD600 ratio, 9 h; active compounds read low; strain lacks LuxN and CqsS sensors; 0 = neutral-control median; activity change, % at 7.5 µM; hit rate 0.4% among 300,000; in the data active = activity change below about -75%, passing the limit was not always enough;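 note: luminescence divided by OD600 gain over 9 h not by final OD600 alone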
CR mimetic CP: confirmation of caloric restriction mimetics inhibiting yeast age-related superoxide. shares compounds with CR mimetic SO. S. cerevisiae aging, superoxide DHE fluorescence; active compounds read low. superoxide response (% of plate), % at 10 µM. hit rate 1% among 850;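 active = superoxide signal below 65% of the plate average of sample wells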;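 note: cells aged with compound for 7 days at 30 degrees C before staining; 100% equals mean DHE fluorescence of all compound wells on the plate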
DHE counter: compound alters DHE oxidation or fluorescence in yeast. shares compounds with CR mimetic SO. S. cerevisiae BY4741, flow cytometry; active compounds read low. fluorescence response, % at 10 µM. AID 435000. 850 tested, under 10 active;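 active = fluorescence response below 15%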;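 note: percent of the mean fluorescence averaged over all compound wells on the plate; lower means stronger quenching of DHE signal or ROS scavenging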
Starred values were filed as active, the others as inactive; / = no result shown.

SMILES	PolyA inhibitor	CR mimetic SO	GSK3beta inhib	STK33 inh	GSK3 alpha inh	AI-2 QS modul	CR mimetic CP	DHE counter
C=CCNc1ncnc2c1cnn2-c1ccc(C)cc1C	-6	98	0	0	0	37	101	98
O=C(CNC(=O)C1CC1)Nc1ccc(F)c(F)c1F	/	85	/	0	-4	/	/	/
Cc1cc(NC(=O)CSC2=Nc3ccccc3C3=NC(Cc4ccccc4)C(=O)N23)n[nH]1 (stereo not given)	-14	90	-7	-1	20	16	/	/
N#Cc1ccc(NC(=O)CN2CCN(c3ccccn3)CC2)cc1	1	98	-1	0	-3	14	97	102
Cc1cc(Cl)ccc1NC(=O)CCC(=O)N/N=C/c1cccnc1	0	87	2	-2	0	20	/	/
O=C(CSc1ccc(-c2cccnc2)nn1)Nc1ccccc1C(F)(F)F	-5	92	2	-1	2	-10	101	91
COC(=O)c1c(C)n(-c2ccccc2)c2ccc(O)cc12	-29	103	1	-1	-2	-4	/	/
COCC(=O)Nc1ccc(S(=O)(=O)N2CCCC2)cc1	4	88	2	0	0	-7	99	100
Cc1ccc(-c2nnc(Nc3ccc4c(c3)OCO4)c3ccccc23)cc1S(N)(=O)=O	-12	110	1	/	/	8	99	94
COc1ccccc1-c1nnc(NC(=O)c2ccc(S(=O)(=O)N3CCOCC3)cc2)o1	-1	93	0	-1	1	32	91	93
O=C(CCc1ccccc1)NCc1ccccc1	/	108	2	-1	-3	-61	/	/
O=C(CSc1ccc(-c2ccccn2)nn1)Nc1ccc(F)c(F)c1	-4	99	-7	-1	-1	1	137	115
COc1cc2[nH]c(=S)nc(NCCc3ccc(S(N)(=O)=O)cc3)c2cc1OC	-16	74	2	-1	0	7	/	/
Cc1cc(Br)ccc1NC(=O)CN1CCN(c2ccccn2)CC1	14	106	-4	0	0	10	96	91
CCc1ccccc1NC(=O)Cn1nc(C)n2cccc2c1=O	11	63*	-1	0	0	4	98	88
CN(CC(=O)NCCc1ccccc1)Cc1ccco1	24	88	6	0	5	-4	/	/
COc1cccc(NC(=O)Nc2ccc3c(c2)nc(C)n3C)c1	/	61*	-1	0	4	11	108	112
O=C(CCS(=O)(=O)c1ccccc1)NNC(=O)CSc1ccccc1F	/	85	/	-1	-5	/	/	/
COc1cc(OC)cc(C(=O)O/N=C(\N)c2ccncc2)c1	-24	62*	4	3	0	9	112	110
c1ccc2nc3ccccc3nc2c1	0	64*	1	0	0	40	67	94
O=C(/C=C/c1ccccc1)NC(=S)NNC(=O)Cc1cccs1	-3	50*	3	-3	1	52	87	88
COCCNc1nc(N)c([N+](=O)[O-])c(Nc2ccc(F)cc2)n1	7	93	-1	-1	4	5	/	/
CCCc1cc(=O)n2[nH]c(-c3ccc(Cl)cc3)cc2n1	-27	100	2	-1	-5	20	108	124
COCCNC(=O)CN1C(=O)NC(c2ccccc2)(c2ccccc2)C1=O	4	104	0	-1	1	-7	/	/
O=C(/C=C/c1ccc(Cl)cc1)NCc1cccs1	28	70	6	-2	-1	-71	/	/
SMILES	PolyA inhibitor	CR mimetic SO	GSK3beta inhib	STK33 inh	GSK3 alpha inh	AI-2 QS modul	CR mimetic CP	DHE counter
COc1cc(S(=O)(=O)N2CCCC2)c(C)cc1C	-6	110	0	-1	-2	10	/	/
Cc1nc2cc(-c3ccc(F)cc3)[nH]n2c(=O)c1C	-17	95	4	1	0	10	108	94
CCCC(=O)Nc1ccc2c(c1)c1ccccc1n2CC	10	80	2	-1	0	23	113	117
COc1ccc2c3c(cccc13)N(C)N=C2C	-35	59*	-2	1	-8	42	74	95
CCN(CC)S(=O)(=O)c1ccc(N2CCCC2)c(NC(=O)Cc2c(F)cccc2Cl)c1	7	100	0	0	-1	12	102	93
COc1ccc(OCCn2cnc(Cl)c2Cl)cc1	-5	86	3	/	/	-2	/	/
CCOC(=O)C1(Cc2cccc(OC)c2)CCN(Cc2cnc(C)s2)CC1	10	102	-1	-2	0	21	/	/
CNC(=O)c1cc(Nc2nnc(-c3ccc(C)c(S(N)(=O)=O)c3)c3ccccc23)ccc1OC	-5	58*	-2	4	4	57	115	111
CC(=O)n1c2ccccc2c2ccccc21	-23	103	1	-1	-2	20	95	92
Cc1ccc(CNC(=O)CCCc2ccccc2)cc1	-5	101	2	0	-4	8	/	/
Cc1cc(N)ccc1NC(=O)CN1CCCC1	-4	64*	-4	-1	-2	3	91	92
O=C(c1cccc(F)c1)N1CCN(c2cccc(C(F)(F)F)c2)CC1	7	100	1	-2	-4	23	92	89
Cc1cc(C)c(S(=O)(=O)Nc2ccc(O)cc2)c(C)c1	0	94	1	1	-1	13	121	121
CCNC(=O)N(C)C[C@H]1N[C@@](CC)(C(=O)OC)[C@H]2C(=O)N(C)C(=O)[C@@H]12	/	109	/	-1	-2	/	/	/
c1ccc(-c2nnc(-c3ccccn3)nn2)nc1	13	95	2	0	2	11	/	/
CC(C)c1ccc(NC(=O)CN2CCN(c3ccccn3)CC2)cc1	-3	85	-1	0	-3	40	89	93
COc1cc(Cl)c(S(=O)(=O)N2CCCC2)cc1Cl	-16	87	1	-1	-4	14	92	97
